Test results from ChEMBL document CHEMBL5608261, “Pharmacophore Establishment and Optimization of Saturated 1,6-Naphthyridine-Fused Quinazolinones that Inhibit Meningoencephalitis-Causing Naegleria fowleri” (J Med Chem, 2024).
In brackets after ≈: the same amount, converted by molar mass.

What was measured:
[1] = Metabolic stability in CD-1 mouse liver microsomes assessed as half-life incubated for 60 mins by LC-MS/MS analysis; assay type: ADME, Microsome; details: 1 h
Outline: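 Half-life measured in CD-1 mouse liver microsomes with NADPH over a 60 min exposure.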

[2] = Selectivity index, ratio of CC50 for cytotoxicity against human SH-SY5Y cells to EC50 for anti-amoebic activity against Naegleria fowleri Nf69 (ATCC 30215) assessed as inhibition of amoeba growth; assay type: toxicity, cell-based; details: for selectivity ratio: SH-SY5Y cells, read-out: Ratio CC50/EC50
Naegleria fowleri [3] = experiment: Anti-ameobic activity against Naegleria fowleri Nf69 (ATCC 30215) trophozoites assessed as inhibition of amoeba growth incubated for 48 hrs by CellTiter-Glo assay; assay type: functional, organism-based
Outline: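 Axenic Nf69 trophozoites were seeded at 1 × 10^4 cells/mL in Nelson's complete medium with 10% heat-inactivated FBS. Compound was added at 20 to 0.375 μM (lower ranges for very potent compounds), with vehicle controls, for 48 h at 37 °C and 5% CO2. CellTiter-Glo luminescence gave % growth inhibition versus controls, and triplicate means were fitted to dose–response curves for EC50.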

[4] = Kinetic solubility of compound at pH 7.4 incubated for 24 hrs by HPLC analysis; assay type: physicochemical; details: buffer; for solubility kinetic at 24 h: pH 7.4, read-out: Kinetic_solubility; for Kinetic_solubility: pH 7.4, 24 h
SH-SY5Y = experiment: (§1) Cytotoxicity against human SH-SY5Y cells assessed as reduction in cell viability incubated for 72 hrs by CellTiter-Glo assay; assay type: toxicity, cell-based; details: sh-sy5y, 72 h
Outline: (§2)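 SH-SY5Y cells at 2000 per well attached overnight at 37 °C. Compound from 20 mM DMSO stocks was added in triplicate as a dose series starting at 20 μM, with doxorubicin as positive control.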

[5] = as §1; assay type: toxicity, cell-based; details: SH-SY5Y cells; outline: as §2
Naegleria fowleri [6] = experiment: Anti-ameobic activity against Naegleria fowleri Nf69 (ATCC 30215) trophozoites infected in female CD-1 mouse model assessed as survival rate at 5 mg/kg, ip pre-infected for 48 hrs from day 0 followed by once daily compound administration from day 2 to day 6 and measured on day 14 post-infection relative to control; assay type: functional; details: 312 h, time 13 day
Outline: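 Female CD-1 mice (n = 6/group) were infected intranasally with Nf69 trophozoites on day 0. After a 48 h establishment period, they received IP dosing at 5 mg/kg once daily for 5 days, alongside a vehicle-only infected control group. Survival was followed for 14 days with Kaplan–Meier analysis. Survivor brain tissue was cultured for amoeba, and survival counted only mice whose brains were free of amoeba.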

Naegleria fowleri [7] = experiment: Anti-ameobic activity against Naegleria fowleri TY (ATCC 30107) trophozoites assessed as inhibition of amoeba growth incubated for 48 hrs by CellTiter-Glo assay; assay type: functional, organism-based
Outline: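 TY strain (ATCC 30107) trophozoites, seeded at 1 × 10^4 cells/mL, were exposed 48 h (37 °C, 5% CO2) to vehicle or compound, with concentrations initially 20 to 0.375 μM. CellTiter-Glo luminescence gave % growth inhibition versus controls. EC50 was fit from triplicate runs (n = 3, ± SEM).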

[8] = Protein binding in CD-1 mouse plasma incubated for 4 hrs by equilibrium dialysis based LC-MS/MS analysis; assay type: ADME, cell-free; details: CD-1, mouse, read-out: PPB (converted)
[9] = Metabolic stability in human liver microsomes assessed as half-life; assay type: ADME, Microsome
[10] = Stability in CD-1 mouse plasma assessed as half-life measured upto 120 mins by LC-MS analysis; assay type: ADME, cell-free; details: 2 h
[11] = Protein binding in CD-1 mouse plasma assessed as free fraction incubated for 4 hrs by equilibrium dialysis based LC-MS/MS analysis; assay type: ADME, cell-free
[12] = Naegleria fowleri, Nf69 (ATCC 30215), 48 h

COc1cc2nc3n(c(=O)c2cc1Cl)CC[C@@H]1[C@@H]3CCCN1CCN1CCOCC1 (racemic)
t1/2 [1]: 29.8 min | selectivity ratio [2]: > 38.5 | EC50 (Naegleria fowleri [3]; [12]): 520 nM | solubility kinetic at 24 h [4]: 43.1 µM (≈ 18.7 µg/mL) | CC50 (SH-SY5Y): > 20000 nM

COc1cc2nc3n(c(=O)c2cc1Cl)CC[C@@H]1[C@@H]3CCCN1CC1CC1 (racemic)
t1/2 [1]: 12.6 min | selectivity ratio [2]: 43.5 | EC50 (Naegleria fowleri [3]; [12]): 23 nM | solubility kinetic at 24 h [4]: 76.1 µM (≈ 28.5 µg/mL) | CC50 (SH-SY5Y): 1000 nM

CN1CCC[C@@H]2c3nc4ccc(C(F)(F)F)cc4c(=O)n3CC[C@H]21
t1/2 [1]: 10.9 min | Ratio CC50/EC50 [2]: > 80 | EC50 (Naegleria fowleri [3]): 250 nM | Kinetic_solubility ([4]; 24 h): 109 µM

COc1cc2nc3n(c(=O)c2cc1C#N)CC[C@@H]1[C@@H]3CCCN1CC1COC1 (racemic)
t1/2 [1]: 104.6 min | selectivity ratio [2]: > 167 | EC50 (Naegleria fowleri [3]; [12]): 120 nM | solubility kinetic at 24 h [4]: 136 µM (≈ 51.7 µg/mL) | CC50 (SH-SY5Y): > 20000 nM

CN1CCC[C@@H]2c3nc4ccc(Cl)cc4c(=O)n3CC[C@H]21 (racemic)
t1/2 [1]: 18.5 min | Ratio CC50/EC50 [2]: > 20 | EC50 (Naegleria fowleri [3]): 1000 nM | solubility kinetic at 24 h [4]: 187 µM (≈ 56.8 µg/mL) | CC50 at 72 h [5]: > 20000 nM

O=c1c2cc(Cl)c(Cl)cc2nc2n1CC[C@@H]1[C@@H]2CCCN1CC1COC1 (racemic)
t1/2 [1]: 109 min | selectivity ratio [2]: > 33000 | EC50 (Naegleria fowleri [3]; [12]): 6 nM | Kinetic_solubility [4]: 40 µM | CC50 (SH-SY5Y): > 20000 nM

COc1cc2nc3n(c(=O)c2cc1Cl)CC[C@@H]1[C@@H]3CCCN1CC1CCC1 (racemic)
t1/2 [1]: 3.8 min | selectivity ratio [2]: 42.7 | EC50 (Naegleria fowleri [3]; [12]): 15 nM | solubility kinetic at 24 h [4]: 4.6 µM (≈ 1.78 µg/mL) | CC50 (SH-SY5Y): 640 nM

CN1CCC[C@@H]2c3nc4ccc(C(F)(F)F)cc4c(=O)n3CC[C@H]21 (racemic)
t1/2 [1]: 21.2 min | Ratio CC50/EC50 [2]: > 18.2 | EC50 (Naegleria fowleri [3]): 1100 nM | solubility kinetic at 24 h [4]: 159 µM (≈ 53.6 µg/mL) | CC50 at 72 h [5]: > 20000 nM

C[C@@H]1[C@H](O)[C@@H](C)/C=C/C=C/C=C/C=C/C=C/C=C/C=C/[C@H](O[C@@H]2O[C@H](C)[C@@H](O)[C@H](N)[C@@H]2O)C[C@@H]2O[C@](O)(C[C@@H](O)C[C@@H](O)[C@H](O)CC[C@@H](O)C[C@@H](O)CC(=O)O[C@H]1C)C[C@H](O)[C@H]2C(=O)O [AMPHOTERICIN B]
survival at 5 mg/kg (Naegleria fowleri [6]): 17%

COc1cc2nc3n(c(=O)c2cc1Cl)CC[C@@H]1[C@@H]3CCCN1CCOC(C)C (racemic)
t1/2 [1]: 3.1 min | selectivity ratio [2]: 22.7 | EC50 (Naegleria fowleri [3]; [12]): 110 nM | solubility kinetic at 24 h [4]: 65.7 µM (≈ 26.7 µg/mL) | CC50 (SH-SY5Y): 2500 nM

CN1CCC[C@@H]2c3nc4ccc(Cl)cc4c(=O)n3CC[C@H]21
t1/2 [1]: 11.5 min | Ratio CC50/EC50 [2]: > 71.4 | EC50 (Naegleria fowleri [3]): 280 nM | Kinetic_solubility ([4]; 24 h): 129 µM | CC50 (SH-SY5Y): > 20000 nM

O=c1c2cc(Cl)c(Cl)cc2nc2n1CC[C@@H]1[C@@H]2CCCN1CCN1CCOCC1 (racemic)
t1/2 [1]: 75.2 min | EC50 (Naegleria fowleri [3]; [12]): 11 nM | Kinetic_solubility [4]: 206 µM | CC50 (SH-SY5Y): > 20000 nM

O=c1c2cc(Cl)c(Cl)cc2nc2n1CC[C@@H]1[C@@H]2CCCN1CCO (racemic)
t1/2 [1]: 83.1 min | EC50 (Naegleria fowleri [3]; [12]): 20 nM | Kinetic_solubility [4]: < 10 µM | CC50 (SH-SY5Y): > 20000 nM

COc1cc2nc3n(c(=O)c2cc1Cl)CC[C@H]1[C@H]3CCCN1CC(C)C
selectivity ratio [2]: 38 | EC50 (Naegleria fowleri [3]; [12]): 27 nM | solubility kinetic at 24 h [4]: 2.6 µM (≈ 0.977 µg/mL) | CC50 (SH-SY5Y): 1000 nM

CN1CCC[C@@H]2c3nc4cc(Cl)c(Cl)cc4c(=O)n3CC[C@H]21
t1/2 [1]: 6.1 min | Ratio CC50/EC50 [2]: 90.7 | EC50 (Naegleria fowleri [3]): 86 nM | Kinetic_solubility ([4]; 24 h): 98.2 µM | CC50 (SH-SY5Y): 7800 nM

CN1CCC[C@@H]2c3nc4cc(Cl)c(Cl)cc4c(=O)n3CC[C@H]21 (racemic)
selectivity ratio [2]: > 100 | EC50 (Naegleria fowleri [3]): 200 nM | solubility kinetic at 24 h [4]: 138 µM (≈ 46.7 µg/mL) | CC50 at 72 h [5]: > 20000 nM

COc1cc2nc3n(c(=O)c2cc1Cl)CC[C@@H]1[C@@H]3CCCN1CC1COC1
t1/2 [1]: 75.6 min | Ratio CC50/EC50 [2]: > 40.8 | EC50 (Naegleria fowleri [7]): 470 nM | fraction unbound at 4 h [8]: 0.26 | t1/2 [9]: 80.3 min | EC50 (Naegleria fowleri [3]): 490 nM | t1/2 [10]: > 289 min | solubility kinetic at 24 h [4]: 29.1 µM (≈ 11.3 µg/mL) | fraction unbound at 4 h [11]: 0.26 | CC50 (SH-SY5Y): > 20000 nM

COc1cc2nc3n(c(=O)c2cc1Cl)CC[C@@H]1[C@@H]3CCCN1CCN1CCCC1 (racemic)
t1/2 [1]: > 145 min | selectivity ratio [2]: > 27 | EC50 (Naegleria fowleri [3]; [12]): 740 nM | solubility kinetic at 24 h [4]: 172 µM (≈ 71.7 µg/mL) | CC50 (SH-SY5Y): > 20000 nM

COc1cc2nc3n(c(=O)c2cc1Cl)CC[C@@H]1[C@@H]3CCCN1CC1COC1 (racemic)
t1/2 [1]: > 145 min | Ratio CC50/EC50 [2]: 172 | EC50 (Naegleria fowleri [3]): 29 nM | Kinetic_solubility ([4]; 24 h): 198 µM | CC50 (SH-SY5Y): 5000 nM
